From PubChem BioAssay
TRPC4 potent: TRPC4 (mouse) allosteric potentiation | HEK293 TRPC4beta/mu-opioid, DAMGO EC20, Fluo-4 Ca2+ flux; hits give high values | B-score at 10 µM | hit rate 0.42% among 310,000 | AID 2227;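 active = B-score of calcium response area above 5 SD of library B-scores, with initial fluorescence ratio within 5 SD of library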;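 note: B-score of integrated fluorescence ratio over time as area under calcium response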
TRPC4 block: inhibitors of mouse TRPC4 channel | Q9QUQ5 | HEK293 TRPC4beta/mu-opioid, DAMGO-evoked Fluo4 calcium flux; hits give low values | B-score at 10 µM | hit rate 0.39% among 300,000 | AID 2247;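 active = B-score over 3 SD under the library average, no early fluorescence shift, positive overall ratio signal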
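Material: HEK293 cells with stable TRPC4beta plus mu-opioid receptor expression; probe or stimulus: DAMGO in two steps, submaximal then maximal; technique: Fluo4 calcium fluorescence by kinetic imaging, 5 s 1 Hz baseline; measure: integrated fluorescence ratio relative to baseline, converted to per-well B score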
TRPC6 inhibitor: mouse TRPC6 channel inhibition. AID 2553. B-score at 10 µM. hit rate 1.1% among 310,000. HEK293-TRPC6, membrane potential dye, ACh-evoked depolarization; hits give low values. Q61143;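 active = B-score under library mean minus 3 SD, initial fluorescence not abnormally high, positive integrated signal ratio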;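 note: B-score derived from integrated fluorescence ratio over the kinetic read; more negative B-score means stronger inhibition of depolarization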
Target sequence (Q61143 whole entry, looked up): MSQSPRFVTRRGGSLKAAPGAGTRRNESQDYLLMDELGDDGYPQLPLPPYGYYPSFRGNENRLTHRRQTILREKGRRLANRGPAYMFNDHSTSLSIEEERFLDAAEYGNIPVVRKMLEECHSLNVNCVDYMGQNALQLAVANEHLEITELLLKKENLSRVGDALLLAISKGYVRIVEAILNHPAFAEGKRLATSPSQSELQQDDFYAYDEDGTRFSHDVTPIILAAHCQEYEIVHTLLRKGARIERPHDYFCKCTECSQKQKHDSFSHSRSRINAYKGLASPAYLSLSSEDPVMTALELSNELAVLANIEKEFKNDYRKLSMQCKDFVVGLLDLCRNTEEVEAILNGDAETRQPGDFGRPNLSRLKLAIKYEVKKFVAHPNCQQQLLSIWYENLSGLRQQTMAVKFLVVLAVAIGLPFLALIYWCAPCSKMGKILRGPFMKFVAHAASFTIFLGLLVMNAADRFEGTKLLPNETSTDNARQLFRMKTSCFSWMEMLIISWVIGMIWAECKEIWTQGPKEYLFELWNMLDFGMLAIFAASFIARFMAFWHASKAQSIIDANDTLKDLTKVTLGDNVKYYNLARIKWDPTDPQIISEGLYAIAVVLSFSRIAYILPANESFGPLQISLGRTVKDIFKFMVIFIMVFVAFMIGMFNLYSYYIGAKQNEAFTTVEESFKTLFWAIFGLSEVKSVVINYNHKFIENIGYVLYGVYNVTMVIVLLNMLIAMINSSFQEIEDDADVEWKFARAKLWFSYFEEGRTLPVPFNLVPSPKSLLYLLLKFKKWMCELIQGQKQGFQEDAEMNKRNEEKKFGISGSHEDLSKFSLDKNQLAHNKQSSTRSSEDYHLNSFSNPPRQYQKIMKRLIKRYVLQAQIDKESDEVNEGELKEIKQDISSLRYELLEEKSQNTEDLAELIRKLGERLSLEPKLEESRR
TRPC4 agonist: TRPC4 (mouse) channel activation | Q9QUQ5 | hit rate 0.49% among 310,000 | HEK293 TRPC4beta/mu-opioid, Fluo4 calcium fluorescence; hits give high values | B-score at 10 µM | AID 2237;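 active = B-score above 5 SD of library B-scores, and initial fluorescence ratio not above library mean plus 5 SD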;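 note: positive B-score marks a calcium rise read as TRPC4 activation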
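Assay system – TRPC4beta and mu-opioid receptor HEK293 stable cells · Measured by – Fluo4 fluorescence, kinetic · Schedule – dye loading 45 min room temperature, 110 s kinetic read · Read-out – B-scored integrated calcium fluorescence ratio · Controls – buffer and maximal DAMGO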
TRPC6 activator: activators of mouse TRPC6 channel. Q61143. HEK293-TRPC6 membrane potential dye fluorescence; hits give high values. B-score at 10 µM. hit rate 0.13% among 310,000. AID 2550;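 active = B-score of the integrated fluorescence ratio above library mean plus 3 SD, and starting fluorescence ratio within library mean plus 5 SD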;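 note: higher score means more depolarization so channel activation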
An asterisk follows results filed as active; i = inactive; / = not tested or not shown. Only some compounds are listed: those with a hit (about 2.3% of all), similar ones and a draw of the others.

SMILES | TRPC4 potent | TRPC4 block | TRPC6 inhibitor | TRPC4 agonist | TRPC6 activator
O=[N+]([O-])c1cccc(-c2nnc(C3CC3)o2)c1 | i | -6* | i | i | i
CCCN1C(=O)/C(=C/c2c(N3CCNC(=O)C3CC(=O)OCC)nc3c(C)cccn3c2=O)SC1=S (stereo not drawn) | i | i | i | i | 27*
Cc1cc(OCCN2CCCCC2)nc2ccccc12 | 17* | i | i | i | i
CCCCN(CC)CCCNC(=O)c1cc2cc3ccc(C)cc3nc2o1 | 16* | i | i | i | i
Cc1ccccc1N1CC(O)(c2ccccc2)[N+]2=C1SCC2 (stereo not drawn) | i | i | i | 83* | i
Cc1cccc(N/N=C(\C(N)=O)C2=NC(C)(C)Cc3ccccc32)c1 | 14* | i | i | i | i
CC(NC(=O)c1ccco1)C(=O)NC(C)c1cc(F)c(Cl)cc1Cl (stereo not drawn) | i | i | i | i | i
COc1ccc(C(CNC(=O)Cc2ccccc2Cl)N2CCCCC2)cc1 (stereo not drawn) | i | i | i | i | i
Cc1sc2nc(CSc3ccccc3)nc(NCCN(C)C)c2c1C | i | i | i | 176* | i
O=C(C[n+]1cccc2ccccc21)c1ccccc1 | i | i | i | i | i
O=C(NC(=S)NNC(=O)c1cccs1)c1ccco1 | i | i | i | i | i
COc1ccc(C(Nc2ccccn2)c2c(NC(=O)c3ccco3)sc(C)c2C)cc1OC (stereo not drawn) | i | -6* | i | i | i
O=C(NCc1nnnn1-c1ccc(F)c(F)c1)c1ccc(S(=O)(=O)N2CCOCC2)cc1 | i | i | i | i | i
Cn1nnnc1SCCNCc1ccccc1OCc1ccc(Cl)cc1 | i | -7* | i | i | i
CCC(C)(C)n1nnnc1C(c1cccnc1)N1CCC(Cc2ccccc2)CC1 (stereo not drawn) | i | -6* | i | i | i
CC(C)CCn1c(Sc2nc3ccccc3o2)nc2c1c(=O)[nH]c(=O)n2C | 17* | i | i | i | i
Clc1ccccc1OCCCCn1ccnc1 | i | i | i | i | i
Cc1oc(-c2ccoc2)nc1CN(Cc1ccccc1)CC1CC1 | i | -9* | i | i | i
COc1ccccc1-n1c(-c2ccccc2)c[nH]c1=S | i | i | i | i | i
Cc1cc(OCCN2CCOCC2)nc2ccccc12 | i | i | i | i | i
CCCOc1ccc(C(=O)NNC(=S)NC(=O)c2cccs2)cc1 | i | i | i | 175* | i
N=c1c(C(=O)NC2CCCCC2)cc2c(=O)n3ccccc3nc2n1CCc1ccccc1 | i | i | -5* | i | i
CCCCN(C)CCCNC(=O)C1CCC(CNS(=O)(=O)c2c(C)cc(C)cc2C)CC1 (stereo not drawn) | 12* | i | i | i | i
COc1ccc(C(=O)NCC(=O)N/N=C(C)\C=C\c2ccccc2)cc1OC | i | i | i | i | i
CCCCc1ccc(S(=O)(=O)NCCCN2CCCC2=O)cc1 | i | i | i | i | i
SMILES | TRPC4 potent | TRPC4 block | TRPC6 inhibitor | TRPC4 agonist | TRPC6 activator
Clc1cccc(-c2nc(NCCN3CCOCC3)c3ccccc3n2)c1 | i | i | i | i | i
O=C(O)c1ccccc1NC(=S)NC(=O)c1sc2ccccc2c1Cl | i | i | i | i | i
COc1cc(CNCCCN2CCOCC2)cc(Br)c1OCc1ccc(Cl)cc1 | i | -6* | i | i | i
COc1ccc(C(c2c(O)ccc3ccccc23)N2CCOCC2)c(OC)c1 (stereo not drawn) | i | -6* | i | i | i
CCOC(=O)/C(=N\O)C1=NC(C)(C)Cc2ccccc21 | i | i | i | i | i
CCN(CC)CCCNC(=O)c1ccc2c(Cl)c3c(nc2c1)CCCC3 | i | i | i | i | i
CCn1cc(CN2CCCC(CNS(=O)(=O)c3cccc4cccnc34)C2)cn1 (stereo not drawn) | i | i | i | i | i
COc1cccc(NC(=O)c2cc([N+](=O)[O-])ccc2N2CCN(C)CC2)c1 | i | i | i | i | i
N#Cc1cccc2c1-c1ccccc1/C2=N/NC(N)=O | i | -6* | i | i | i
COc1ccc(S(=O)(=O)N(C)CC(=O)N2CCCC2)cc1OC | i | i | i | i | i
CN(C)S(=O)(=O)c1cccc(C(=O)NCC(C)(C)CNC(=O)c2cccc(S(=O)(=O)N(C)C)c2)c1 | i | i | i | i | i
CC1CCCCN1CC(O)COCc1ccc(Cl)cc1 (stereo not drawn) | i | i | i | i | i
CC(C)Cc1ccc(CN2CCCC(NC(=O)CCN3CCCCC3=O)C2)cc1 (stereo not drawn) | i | i | i | i | i
COc1ccc(N2CCN(C(=O)CCS(=O)(=O)c3ccc4c(c3)NC(=O)CO4)CC2)cc1 | i | i | i | i | i
COc1ccccc1-c1c(C)oc2c(CN3CCCC(C)C3)c(O)ccc2c1=O (stereo not drawn) | i | i | i | i | i
Cc1cc(C(=O)Cn2nnc3ccccc3c2=O)c(C)n1-c1ccccc1F | 14* | i | i | i | i
CCOC(=O)c1nc(NCc2ccccc2)c2ccccc2n1 | i | i | i | i | i
COCc1cc(CN(C)C(=O)C2CCC(=O)N(Cc3cccc(OC)c3)C2)[nH]n1 (stereo not drawn) | i | i | i | i | i
Cc1csc(/C(=N/OC(=O)c2ccco2)C(N)=O)n1 | 10* | i | i | i | i
CCCN1C(=O)c2[nH]nc(-c3cc(Cl)c(C)cc3O)c2C1c1ccc(O)c(OC)c1 (stereo not drawn) | 11* | i | i | i | i
COCCNC(=O)/C(C#N)=C/c1ccc(N2CCOCC2)o1 | i | i | i | i | i
CCCc1noc2c1/C(=N\O)CC(CC(C)SCC)C2 (stereo not drawn) | i | -6* | i | i | i
CCN=C1SC(CC(=O)NC(C)c2ccccc2)C(=O)N1CC (stereo not drawn) | i | i | i | i | i
COc1ccc(CNCc2cc(C)c(OC)cc2C)c(OC)c1 | i | -5* | i | i | i
CC1(C)NC(=O)N(CCOCCOc2ccc3ccccc3c2Br)C1=O | 13* | i | i | i | i
CN1CCCC(OC(=O)c2cc(Cl)ccc2Cl)C1 (stereo not drawn) | 13* | i | i | 65* | i
CC(C)COc1ccc(S(=O)(=O)NNC(=O)c2cc3ccccc3o2)cc1 | i | i | i | i | i
